ChEMBL document CHEMBL2029339, “Acylthiourea, acylurea, and acylguanidine derivatives with potent hedgehog inhibiting activity” (J Med Chem, 2012)
Activity calls are given as the source filed them. The calls are words filed in the database; no cut-off is given here.

Assays:
[1] = Antiproliferative activity against SAG-induced rat cerebellar granule cell precursors by [3H]-thymidine incorporation assay; type: functional
In short: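 Primary rat cerebellar granule cell precursors stimulated with SAG (0.01 μM) together with increasing concentrations of test compound. Proliferation read as [3H]-thymidine incorporation, expressed as % of maximal SAG response. Quadruplicates, n = 3–10 independent experiments. IC50 and Hill coefficient obtained by curve fitting.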

C3H 10T1/2 [2] = test: Inhibition of SAG-induced differentiation of mouse mesenchymal pluripotent C3H10T1/2 cells to alkaline phosphatase positive oeseoblasts at 10 uM after 6 days; conditions: C3H 10T1/2, 6 days
C3H 10T1/2 [3] = test: Inhibition of SAG-induced differentiation of mouse mesenchymal pluripotent C3H10T1/2 cells to alkaline phosphatase positive oeseoblasts after 6 days; conditions: C3H 10T1/2, 6 days
[4] = Ratio of Cur61414 IC50 to compound IC50 for inhibition of SAG-induced rat cerebellar granule cell precursors by [3H]-thymidine incorporation assay; type: functional
Protein smoothened = Protein smoothened (Homo sapiens, UniProt Q99835); test: Displacement of BODIPY-labelled cyclopamine from human Smo receptor expressed in HEK293 cells after 2 hrs by fluorescence microscopy; type: cell-based
In short: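 HEK293 cells stably expressing human Smo, grown on poly-D-lysine coverslips and fixed in 4% paraformaldehyde. BODIPY fluorescence above the no-probe background, normalized to DAPI nuclear area in 3–4 fields per coverslip, given as % of probe-alone signal.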

Rattus norvegicus = species: Rattus norvegicus; test: Antiproliferative activity against rat cerebellar granule cell precursors at 1 uM by [3H]-thymidine incorporation assay; type: functional
[5] = Ratio of cyclopamine IC50 to compound IC50 for inhibition of SAG-induced rat cerebellar granule cell precursors by [3H]-thymidine incorporation assay; type: functional
[6] = molecular target: Smoothened (Mus musculus) (UniProt P56726); test: Inhibition of Smo-mediated Hh signaling in mouse Shh-light2 cells at 3 uM by luciferase reporter gene assay; conditions: Shh Light II
[7] = molecular target: Smoothened (Mus musculus) (UniProt P56726); test: Inhibition of Smo-mediated Hh signaling in mouse Shh-light2 cells at 0.3 uM by luciferase reporter gene assay; conditions: Shh Light II
[8] = molecular target: Smoothened (Mus musculus) (UniProt P56726); test: Inhibition of Smo-mediated Hh signaling in mouse Shh-light2 cells by luciferase reporter gene assay
[9] = molecular target: Smoothened (Mus musculus) (UniProt P56726); test: Antagonist activity at Smo receptor

Protein smoothened, sequence (Q99835 whole entry): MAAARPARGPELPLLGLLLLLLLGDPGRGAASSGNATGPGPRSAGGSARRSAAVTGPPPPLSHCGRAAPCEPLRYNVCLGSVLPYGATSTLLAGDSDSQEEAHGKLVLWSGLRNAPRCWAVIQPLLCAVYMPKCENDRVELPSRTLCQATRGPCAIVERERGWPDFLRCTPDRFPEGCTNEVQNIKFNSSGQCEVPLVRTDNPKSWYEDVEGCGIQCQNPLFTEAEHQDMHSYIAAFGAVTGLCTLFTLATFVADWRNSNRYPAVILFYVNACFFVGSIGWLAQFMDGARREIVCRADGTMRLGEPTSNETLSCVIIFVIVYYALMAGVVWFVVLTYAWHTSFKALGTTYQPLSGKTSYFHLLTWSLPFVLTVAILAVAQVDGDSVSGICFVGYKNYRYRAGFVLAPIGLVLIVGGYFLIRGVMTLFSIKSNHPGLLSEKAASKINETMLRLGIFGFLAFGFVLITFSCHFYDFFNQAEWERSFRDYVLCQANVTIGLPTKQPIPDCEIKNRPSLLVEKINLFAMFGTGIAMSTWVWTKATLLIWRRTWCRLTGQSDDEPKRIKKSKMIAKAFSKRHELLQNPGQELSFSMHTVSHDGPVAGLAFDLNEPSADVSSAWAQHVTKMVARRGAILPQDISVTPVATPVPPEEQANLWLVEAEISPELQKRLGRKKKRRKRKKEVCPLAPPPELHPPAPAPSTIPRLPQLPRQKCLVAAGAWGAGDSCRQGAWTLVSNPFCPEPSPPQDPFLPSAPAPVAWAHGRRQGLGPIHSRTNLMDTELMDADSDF
Smoothened (Mus musculus), sequence (P56726 whole entry, looked up): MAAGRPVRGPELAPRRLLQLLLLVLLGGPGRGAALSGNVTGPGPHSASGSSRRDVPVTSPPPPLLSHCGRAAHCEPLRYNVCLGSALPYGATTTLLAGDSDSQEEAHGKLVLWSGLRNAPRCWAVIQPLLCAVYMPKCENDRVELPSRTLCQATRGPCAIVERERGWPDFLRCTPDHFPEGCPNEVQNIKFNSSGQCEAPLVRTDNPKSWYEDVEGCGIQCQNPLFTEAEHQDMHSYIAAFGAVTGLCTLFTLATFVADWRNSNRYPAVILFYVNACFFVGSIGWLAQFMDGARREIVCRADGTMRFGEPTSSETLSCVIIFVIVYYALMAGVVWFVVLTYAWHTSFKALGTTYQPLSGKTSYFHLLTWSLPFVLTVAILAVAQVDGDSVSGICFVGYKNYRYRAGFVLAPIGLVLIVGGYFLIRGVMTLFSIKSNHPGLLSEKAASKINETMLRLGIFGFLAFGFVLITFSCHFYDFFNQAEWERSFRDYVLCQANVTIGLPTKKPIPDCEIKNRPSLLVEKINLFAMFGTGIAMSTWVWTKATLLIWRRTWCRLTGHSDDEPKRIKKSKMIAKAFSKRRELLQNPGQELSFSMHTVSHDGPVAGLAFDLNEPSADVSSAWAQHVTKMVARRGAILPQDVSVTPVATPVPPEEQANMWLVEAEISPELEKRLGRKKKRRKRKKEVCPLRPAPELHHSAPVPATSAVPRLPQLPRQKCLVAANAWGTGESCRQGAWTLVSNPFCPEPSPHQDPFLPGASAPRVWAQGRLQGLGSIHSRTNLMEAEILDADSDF

Compound	IC50 (C3H 10T1/2 [3]) [nM]	IC50 (Protein smoothened) [nM]	inhibition [6] [%]	inhibition [7] [%]	IC50 [8] [nM]	IC50 [9] [nM]	IC50 [1] [nM]	inhibition at 10 µM (C3H 10T1/2 [2]) [%]	Ratio IC50 [4]	Activity (Rattus norvegicus)	Ratio IC50 [5]
CC1=C2C[C@H]3[C@@H](CC=C4C[C@@H](O)CC[C@@]43C)[C@@H]2CC[C@]12O[C@@H]1C[C@H](C)CN[C@H]1[C@H]2C [CYCLOPAMINE]	620	–	–	–	–	–	100	98	–	–	–
COc1cc(C(=O)NC(=O)Nc2ccc(C)c(NC(=O)c3ccc(-c4ccccc4)cc3)c2)cc(OC)c1OC	25	24	99	96	13	–	6	101	20	inactive	20
COc1cc(C(=O)NC(=N)Nc2cccc(-c3cc4ccccc4[nH]3)c2)cc(OC)c1OC	180	–	–	–	70	–	–	–	–	–	–
COc1cc(C(=O)NC(=N)Nc2ccc(C)c(NC(=O)c3ccc(-c4ccccc4)cc3)c2)cc(OC)c1OC	11	5	–	–	15	–	6	–	20	inactive	20
COc1cc(C(=O)NC(=N)Nc2ccc(Cl)c(NC(=O)c3ccccc3)c2)cc(OC)c1OC	370	–	–	–	370	–	–	–	–	–	–
COc1cc(C(=O)NC(=N)Nc2cccc(NC(=O)c3ccc(-c4ccc(F)cc4)cc3)c2)cc(OC)c1OC	30	–	–	–	33	–	–	–	–	–	–
COc1cc(C(=O)NC(=N)Nc2cccc(NC(=O)c3ccc(N4CCOCC4)cc3)c2)cc(OC)c1OC	200	–	–	–	220	–	–	–	–	–	–
COc1cc(C(=O)NC(=N)Nc2ccc(Cl)c(C(=O)Nc3ccccc3)c2)cc(OC)c1OC	440	–	–	–	160	–	–	–	–	–	–
CS(=O)(=O)c1ccc(C(=O)Nc2ccc(Cl)c(-c3ccccn3)c2)c(Cl)c1 [VISMODEGIB]	11	–	–	–	–	–	4	99	–	–	–
COc1cc(C(=O)NC(=S)Nc2cccc(-c3cn4ccsc4n3)c2)cc(OC)c1OC	–	–	92	–	1100	–	–	98	–	–	–
COc1cc(C(=O)NC(=O)Nc2ccc(Cl)c(NC(=O)c3ccc(-c4ccccc4)cc3)c2)cc(OC)c1OC	100	–	98	95	80	–	–	72	–	–	–
COc1cc(C(=O)NC(=S)Nc2ccc(Cl)c(NC(=O)c3ccccc3)c2)cc(OC)c1OC	990	–	89	69	190	–	–	96	–	–	–
COc1cc(C(=O)NC(=N)Nc2cccc(NC(=O)c3ccccc3)c2)cc(OC)c1OC	430	–	–	–	290	290	–	–	–	–	–
COc1cc(C(=O)NC(=N)Nc2ccc(Cl)c(NC(=O)c3ccc(-c4ccccc4)cc3)c2)cc(OC)c1OC	130	–	–	–	70	–	–	–	–	–	–
COc1cc(C(=O)NC(=O)Nc2cccc(NC(=O)c3cc4ccccc4[nH]3)c2)cc(OC)c1OC	220	–	90	85	110	–	–	97	–	–	–
COc1cc(C(=O)NC(=S)Nc2ccc(C)c(NC(=O)c3ccc(-c4ccc(F)cc4)cc3)c2)cc(OC)c1OC	30	–	97	96	29	–	–	86	–	–	–
COc1cc(C(=O)NC(=N)Nc2ccc(C)c(C(=O)Nc3ccccc3)c2)cc(OC)c1OC	200	–	–	–	190	–	–	–	–	–	–

Further molecules by falling IC50 (C3H 10T1/2 [3]), results first:

IC50 (C3H 10T1/2 [3]) [nM]	IC50 (Protein smoothened) [nM]	inhibition [6] [%]	inhibition [7] [%]	IC50 [8] [nM]	IC50 [9] [nM]	Compound	IC50 [1] [nM]	inhibition at 10 µM (C3H 10T1/2 [2]) [%]	Ratio IC50 [4]	Activity (Rattus norvegicus)	Ratio IC50 [5]
2500	–	89	13	1800	–	COc1cc(C(=O)NC(=S)Nc2ccc(C)c(C(=O)Nc3ccccc3)c2)cc(OC)c1OC	–	99	–	–	–
1500	–	95	11	520	–	COc1cc(C(=O)NC(=S)Nc2ccc(Cl)c(C(=O)Nc3ccccc3)c2)cc(OC)c1OC	–	96	–	–	–
900	300	96	15	650	650	COc1cc(C(=O)NC(=S)Nc2cccc(NC(=O)c3ccccc3)c2)cc(OC)c1OC	338	96	–	inactive	–
550	–	93	–	820	–	COc1cc(C(=O)NC(=S)Nc2cccc(-c3cn4ccccc4n3)c2)cc(OC)c1OC	–	94	–	–	–
390	–	–	–	900	–	COc1cc(C(=O)NC(=N)Nc2cccc(-n3ccc4ccccc43)c2)cc(OC)c1OC	–	–	–	–	–
380	–	99	85	130	–	COc1cc(C(=O)NC(=S)Nc2ccc(Cl)c(NC(=O)c3ccc(-c4ccccc4)cc3)c2)cc(OC)c1OC	–	101	–	–	–
300	–	–	–	140	–	COc1cccc(CN(C(=O)CC(C)(C)C)[C@H]2C[C@@H](C(=O)N3CCNCC3)N(Cc3ccc4c(c3)OCO4)C2)c1	95	–	–	–	–
280	–	90	–	180	–	COc1cc(C(=O)NC(=S)Nc2cccc(-c3cc4ccccc4[nH]3)c2)cc(OC)c1OC	–	102	–	–	–
260	–	–	–	110	–	COc1cc(C(=O)NC(=N)Nc2ccc(C)c(NC(=O)c3cccc(-c4ccccc4)c3)c2)cc(OC)c1OC	–	–	–	–	–
140	–	97	–	100	–	COc1cc(C(=O)NC(=S)Nc2cccc(NC(=O)c3ccc(-c4ccc(F)cc4)cc3)c2)cc(OC)c1OC	–	95	–	–	–
130	107	96	76	160	160	COc1cc(C(=O)NC(=O)Nc2cccc(NC(=O)c3ccccc3)c2)cc(OC)c1OC	106	101	–	inactive	–
80	–	89	–	90	–	COc1cc(C(=O)NC(=S)Nc2cccc(NC(=O)c3ccc(-c4ccccc4)cc3)c2)cc(OC)c1OC	–	62	–	–	–
60	63	98	98	41	–	COc1cc(C(=O)NC(=S)Nc2ccc(C)c(NC(=O)c3ccc(-c4ccccc4)cc3)c2)cc(OC)c1OC	9	100	20	inactive	20
11	–	–	–	14	–	COc1cc(C(=O)NC(=N)Nc2ccc(C)c(NC(=O)c3ccc(-c4ccc(F)cc4)cc3)c2)cc(OC)c1OC	–	–	–	–	–
